Data on 16 compounds can be found in ChEMBL document CHEMBL4382206, “Inhibition of adherence of the yeast Candida albicans to buccal epithelial cells by synthetic aromatic glycoconjugates” (Eur J Med Chem, 2018).

In data set [1] the test system is Candida albicans. Nature of the data set: Antimicrobial activity against Candida albicans assessed as inhibition of fungal adherence to BEC by measuring change in adhesion at 10 mg/ml treated with fungus for 90 mins followed by compound washout and cell line addition by crystal violet staining based microscopic analysis relative to control. The data set is classed as functional. Also noted: scale not given: the % may be the effect or the level left. In outline: (§1)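 Stationary-phase C. albicans, grown overnight in YEPD at 30°C and 200 rpm, was washed and suspended in PBS at 1 x 10^8/mL. Yeast was preincubated 90 min with compound, washed twice, and mixed 50:1 with donor buccal cells (5 x 10^5/ml) at 30°C, 200 rpm, for 90 min. Samples were filtered through 30 µm pores, stained with crystal violet, and yeast counted on 200 BECs; n=3, mean ± SEM.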

For data set [2], the system named is Candida albicans. As to the kind of experiment: Growth inhibition of Candida albicans at 0.02 to 10 mg/ml. The data set is classed as organism-based.
A short description of data set [3]: Drug uptake in Candida albicans cell membrane by confocal microscopic analysis. It counts as ADME, cell-based. In outline:
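For confocal imaging, C. albicans cells were co-incubated with the fluorescein-labelled galactoside, with untreated cells and FITC-treated cells as controls. Excitation was at 488 nm and emission was collected at 500–600 nm.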

In data set [4] the test system is Candida albicans. As to the kind of experiment: Antimicrobial activity against Candida albicans assessed as inhibition of fungal adherence to BEC at 0.1 mg/ml incubated with fungal/BEC mixture for 90 mins by crystal violet staining based microscopic analysis relative to untreated control. The data set is classed as functional. The note with it: 1.5 h.
In data set [5] the test system is Candida albicans. As to the kind of experiment: Antimicrobial activity against Candida albicans assessed as inhibition of fungal adherence to BEC at 0.1 mg/ml treated with fungus for 90 mins followed by compound washout and cell line addition by crystal violet staining based microscopic analysis. It counts as functional, organism-based. In outline: as §1
The test system of data set [6] is Candida albicans. Nature of the data set: Antimicrobial activity against Candida albicans assessed as inhibition of fungal adherence to BEC at 0.1 mg/ml incubated with fungal/BEC mixture for 90 mins by crystal violet staining based microscopic analysis relative to PBS treated control. The conditions noted are these: 1.5 h. It counts as functional.
Data set [7] deals with Candida albicans. As to the kind of experiment: Antimicrobial activity against Candida albicans assessed as inhibition of fungal adherence to BEC by measuring adhesion at 0.1 mg/ml after 90 mins by crystal violet staining based microscopic analysis relative to control. It counts as functional. The note with it: 1.5 h. In outline:
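Competition format: yeast (1 x 10^8/mL PBS) and exfoliated human buccal cells (50:1 ratio) were co-incubated with compound for 90 min at 30°C, 200 rpm. BECs were trapped on a 30 µm polycarbonate membrane, washed twice with PBS, heat-fixed and crystal violet-stained. Adherent yeast were counted microscopically on 200 random BECs; three independent occasions, mean ± SEM.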

The structures appear in SMILES notation. The source made the active and inactive calls. The calls are words filed in the database; no cut-off is given here.

Take `CCC(=O)Nc1cc(C(=O)NCc2cn([C@@H]3O[C@H](CO)[C@H](O[C@@H]4O[C@H](CO)[C@H](O)[C@H](O)[C@H]4O)[C@H](O)[C@H]3O)nn2)cc(C(=O)NCc2cn([C@@H]3O[C@H](CO)[C@H](O[C@@H]4O[C@H](CO)[C@H](O)[C@H](O)[C@H]4O)[C@H](O)[C@H]3O)nn2)c1`: in the data set with Candida albicans [1], the Activity is reported as 6.5%.
Regarding `CCC(=O)Nc1cc(C(=O)NCc2cn([C@H]3O[C@@H](C)[C@@H](O)[C@@H](O)[C@@H]3O)nn2)cc(C(=O)NCc2cn([C@H]3O[C@@H](C)[C@@H](O)[C@@H](O)[C@@H]3O)nn2)c1`, the “growth inhibition (GI)” value with Candida albicans [2] is “Non-Toxic”. The Activity in the data set with Candida albicans [1] is -8%.
In the case of `O=C(NCc1cn([C@@H]2O[C@H](CO)[C@H](O)[C@H](O)[C@H]2O)nn1)c1cc(C(=O)NCc2cn([C@@H]3O[C@H](CO)[C@H](O)[C@H](O)[C@H]3O)nn2)cc(C(=O)NCc2cn([C@@H]3O[C@H](CO)[C@H](O)[C@H](O)[C@H]3O)nn2)c1`, the “growth inhibition (GI)” value with Candida albicans [2] is given as “Non-Toxic”. Further, in the data set on Candida albicans [1], the Activity is given as -45%.
On to `CCC(=O)Nc1cc(C(=O)NCc2cn(CCO[C@@H]3O[C@H](CO)[C@H](O)[C@H](O)[C@H]3O)nn2)cc(C(=O)NCc2cn(CCO[C@@H]3O[C@H](CO)[C@H](O)[C@H](O)[C@H]3O)nn2)c1`, for which the “growth inhibition (GI)” value with Candida albicans [2] was “Non-Toxic”. In addition, the Activity in the data set with Candida albicans [1] is recorded as -35%.
As to `CCC(=O)Nc1cc(C(=O)N[C@@H]2O[C@H](CO)[C@H](O)[C@H](O)[C@H]2O)cc(C(=O)N[C@@H]2O[C@H](CO)[C@H](O)[C@H](O)[C@H]2O)c1`, the Activity in the data set with Candida albicans [1] was -26%.
On the same count and under the same terms, for `CCC(=O)Nc1cccc(C(=O)NCc2cn([C@@H]3O[C@H](CO)[C@H](O)[C@H](O)[C@H]3O)nn2)c1` the value was -14.5%; for `CCC(=O)Nc1cc(C(=O)NCc2cn([C@H]3O[C@H](CO)[C@@H](O)[C@H](O)[C@@H]3O)nn2)cc(C(=O)NCc2cn([C@H]3O[C@H](CO)[C@@H](O)[C@H](O)[C@@H]3O)nn2)c1`, 3%.
As for `CC[C@H](C)C[C@H](C)CCCCCCCCC(=O)N[C@H]1C[C@@H](O)[C@@H](NCCN)NC(=O)[C@@H]2[C@@H](O)CCN2C(=O)[C@H]([C@H](O)CCN)NC(=O)[C@H]([C@H](O)[C@@H](O)c2ccc(O)cc2)NC(=O)[C@@H]2C[C@@H](O)CN2C(=O)[C@H]([C@@H](C)O)NC1=O` [CASPOFUNGIN], the “growth inhibition (GI)” value in the data set on Candida albicans [2] is reported as “Non-Toxic”.
For `CCC(=O)Nc1cc(C(=O)NCc2cn([C@@H]3O[C@H](CO)[C@H](O)[C@H](O)[C@H]3O)nn2)cc(C(=O)NCc2cn([C@@H]3O[C@H](CO)[C@@H](O)[C@H](O)[C@@H]3O)nn2)c1`, in the data set with Candida albicans [1], the Activity is listed as -24%.
Regarding `O=C(NCc1cn([C@@H]2O[C@H](CO)[C@H](O)[C@H](O)[C@H]2O)nn1)c1cc(NC(=S)Nc2ccc3c(c2)C(=O)OC32c3ccc(O)cc3Oc3cc(O)ccc32)cc(C(=O)NCc2cn([C@@H]3O[C@H](CO)[C@H](O)[C@H](O)[C@H]3O)nn2)c1`, in data set [3], the Drug uptake result is reported as “Active”.
Regarding `CCC(=O)Nc1cccc(C(=O)NCc2cn(CCO[C@@H]3O[C@H](CO)[C@H](O)[C@H](O)[C@H]3O)nn2)c1`, the Activity with Candida albicans [1] is given as -7.5%.
Broadly, the inhibition is the percentage by which the read-out fell short of the control. For the compound `CCC(=O)Nc1cc(C(=O)NCc2cn([C@@H]3O[C@H](CO)[C@H](O)[C@H](O)[C@H]3O)nn2)cc(C(=O)NCc2cn([C@@H]3O[C@H](CO)[C@H](O)[C@H](O)[C@H]3O)nn2)c1`, the “growth inhibition (GI)” value with Candida albicans [2] is given as “Non-Toxic”. Also, the Activity in the data set on Candida albicans [1] is listed as -80%. In addition, the results for the inhibition at 100 µg/mL in the data set on Candida albicans [4], in the data set on Candida albicans [6] and with Candida albicans [7] were 56%, 31% and 65%, respectively. Moreover, the inhibition entry in the data set on Candida albicans [5] was “Active”.
In the case of `C[C@@H]1O[C@H](n2cc(CNC(=O)c3cc(C(=O)NCc4cn([C@H]5O[C@@H](C)[C@@H](O)[C@@H](O)[C@@H]5O)nn4)cc(C(=O)NCc4cn([C@H]5O[C@@H](C)[C@@H](O)[C@@H](O)[C@@H]5O)nn4)c3)nn2)[C@@H](O)[C@H](O)[C@@H]1O`, the “growth inhibition (GI)” value with Candida albicans [2] is reported as “Non-Toxic”. Besides, the Activity in the data set on Candida albicans [1] is reported as -30%.
Consider `CCC(=O)Nc1cc(C(=O)NCc2cn([C@H]3O[C@H](CO)[C@@H](O)[C@H](O)[C@H]3NC(C)=O)nn2)cc(C(=O)NCc2cn([C@H]3O[C@H](CO)[C@@H](O)[C@H](O)[C@H]3NC(C)=O)nn2)c1`, for which the Activity in the data set on Candida albicans [1] is -45%.
Take `CCC(=O)Nc1cccc(C(=O)NCc2cn([C@H]3O[C@@H](C)[C@@H](O)[C@@H](O)[C@@H]3O)nn2)c1`: in the data set on Candida albicans [1], the Activity was -2%.
For `O=C(NCc1cn(CCO[C@@H]2O[C@H](CO)[C@H](O)[C@H](O)[C@H]2O)nn1)c1cc(C(=O)NCc2cn(CCO[C@@H]3O[C@H](CO)[C@H](O)[C@H](O)[C@H]3O)nn2)cc(C(=O)NCc2cn(CCO[C@@H]3O[C@H](CO)[C@H](O)[C@H](O)[C@H]3O)nn2)c1`, the “growth inhibition (GI)” value with Candida albicans [2] is “Non-Toxic”. The Activity in the data set with Candida albicans [1] is on record as -42%.
